Only some compounds are listed: those with a hit (about 3.1% of all), similar ones and a draw of the others.
F508del corr = CFTR F508del correction in bronchial cells. CFBE cells, YFP halide quenching; stimulated with forskolin plus potentiator P3; % fluorescence drop versus neutral controls. activity (quench increase), % at 7.58 µM. 350,000 compounds, 0.36% hits;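 active = mean added fluorescence quench of at least 8% versus neutral control, with both replicates also reaching 8%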;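 note: cells transiently co-express mutant CFTR-F508del with the halide-sensitive YFP; corrector assay measuring rescue of mutant channel to the surface after 24 h compound exposure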
SIRT5 block = inhibitors of human sirtuin-5 desuccinylase; Q9NXA8; Purified SirT5, succinyl-peptide AMC, trypsin-coupled fluorescence; inhibition, % at 15 µM; 330,000 compounds, 1.1% hits; in the data active = inhibition above about 15%
S100A4 MyoIIA = inhibitors of human S100A4 binding to myosin IIA peptide. S100A4/TAMRA-MyoIIA peptide fluorescence polarization. AID 652163. 360,000 compounds, 0.14% hits. P26447. inhibition, % at 10.7 µM;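 active = mean inhibition of at least 70% across replicates, with every replicate also reaching that level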
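incubation = readout 5 min after mixing, signal stable up to 60 min | system = S100A4 monomer protein | buffer or medium = HEPES pH 7.2 with CaCl2, KCl, NaCl, DTT, Triton | benchmarks = neutral control DMSO, positive control TFP | also added = fluorescent myosin IIA peptide, 5 nM | compound dosing = one concentration per compound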
rRNA inh HTS = inhibitors of bacterial rRNA selective over humanized ribosomes; E. coli WT GFP vs humanized-ribosome RFP mutants, fluorescence, 24 h; stronger effect = lower value; DMSO median 0, no signal -100; GFP signal change (wild-type ribosome), % (no concentration beside the values); 350,000 compounds, 1.6% hits; AID 720706;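 active = significant combined selectivity score with lowered wild-type GFP, culture density cut under 30%, mutant RFP and density less affected; inactive = any of these conditions unmet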
ERAP1 HTS inh = inhibitors of human ERAP1 aminopeptidase; Q9NZ08; recombinant ERAP1, Leu-AMC fluorescence, 60 min; inhibition, % at 10.7 µM; 340,000 compounds, 0.15% hits;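 active = mean replicate inhibition of at least 30%, or all replicates individually reaching that 30% level; inactive = mean below 30% and not every replicate reaching it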;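 note: 0% = neutral control wells and 100% = L-leucinethiol positive control wells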
Target sequence (Q9NZ08 whole entry, looked up): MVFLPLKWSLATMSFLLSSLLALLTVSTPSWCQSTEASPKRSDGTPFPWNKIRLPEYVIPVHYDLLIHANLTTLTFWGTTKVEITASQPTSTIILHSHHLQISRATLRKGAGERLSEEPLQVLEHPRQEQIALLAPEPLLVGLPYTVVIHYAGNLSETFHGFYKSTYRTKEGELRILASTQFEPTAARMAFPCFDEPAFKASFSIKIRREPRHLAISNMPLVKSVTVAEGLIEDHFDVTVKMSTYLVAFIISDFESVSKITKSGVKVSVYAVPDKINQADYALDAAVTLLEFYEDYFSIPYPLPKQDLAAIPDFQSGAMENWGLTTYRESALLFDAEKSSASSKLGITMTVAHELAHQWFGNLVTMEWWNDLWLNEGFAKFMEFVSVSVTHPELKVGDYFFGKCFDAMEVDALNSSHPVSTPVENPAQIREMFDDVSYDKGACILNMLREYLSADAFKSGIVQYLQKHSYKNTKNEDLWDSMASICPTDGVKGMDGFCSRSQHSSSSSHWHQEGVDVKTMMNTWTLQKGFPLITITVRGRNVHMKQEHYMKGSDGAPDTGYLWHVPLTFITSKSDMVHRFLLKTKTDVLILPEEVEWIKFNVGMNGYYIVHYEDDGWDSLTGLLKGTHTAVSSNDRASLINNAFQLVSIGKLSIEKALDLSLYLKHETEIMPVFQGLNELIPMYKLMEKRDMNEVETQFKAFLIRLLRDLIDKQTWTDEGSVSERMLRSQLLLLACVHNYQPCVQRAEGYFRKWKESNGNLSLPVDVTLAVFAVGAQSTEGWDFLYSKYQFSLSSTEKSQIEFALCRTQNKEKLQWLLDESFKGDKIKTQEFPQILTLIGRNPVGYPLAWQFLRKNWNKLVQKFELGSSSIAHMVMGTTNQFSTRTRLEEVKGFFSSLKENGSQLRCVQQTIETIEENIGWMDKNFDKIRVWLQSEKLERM
* marks the source's active call; other numbers are inactive results.

Screening COc1c2ccoc2nc2c(OC)cccc12 returned F508del corr 3.6, SIRT5 block -18.6, S100A4 MyoIIA -11.4, rRNA inh HTS -21.9* and ERAP1 HTS inh -1.3.
CCS(=O)(=O)CCSc1nc2ccccc2o1 was read as SIRT5 block -2.8, S100A4 MyoIIA -2.0, rRNA inh HTS 5.1 and ERAP1 HTS inh -0.3.
Screening O=C(O)C1C2CCC(C2)C1C(=O)NCCc1ccc(F)cc1 (stereo unspecified) returned F508del corr 2.1, SIRT5 block 17.5*, S100A4 MyoIIA -3.2, rRNA inh HTS 13.5 and ERAP1 HTS inh -2.8.
For COc1cccc(NC(=O)N2CC(=O)N3[C@@H](CO)[C@@H](c4ccc(C#CCC5CCCC5)cc4)[C@@H]3C2)c1 the results were F508del corr 0.6, SIRT5 block 17.1*, S100A4 MyoIIA 4.3, rRNA inh HTS -1.1 and ERAP1 HTS inh -1.4.
Screening O=C(NCCSCc1ccco1)Nc1cc(Cl)cc(Cl)c1 returned F508del corr -0.2, SIRT5 block -5.3, S100A4 MyoIIA 16.9, rRNA inh HTS -51.2* and ERAP1 HTS inh -2.0.
For Nc1nc(-c2ccc(Oc3ccccc3)cc2)cs1 the results were F508del corr -7.6, SIRT5 block -1.1, S100A4 MyoIIA 1.9, rRNA inh HTS 8.0 and ERAP1 HTS inh 2.8.
COc1ccccc1N1CCN(C(=O)CCc2nnc3ccc(N4CCC(C)CC4)nn23)CC1 was read as F508del corr -0.6, SIRT5 block -2.5, S100A4 MyoIIA 0.0, rRNA inh HTS -23.0* and ERAP1 HTS inh -0.3.
For C[C@@H]1CN([C@H](C)CO)C(=O)c2cc(NC(=O)Nc3cccc4ccccc34)ccc2O[C@@H]1CN(C)Cc1ccc2c(c1)OCO2 the results were F508del corr -2.8, SIRT5 block 15.1*, S100A4 MyoIIA 7.2, rRNA inh HTS -2.4 and ERAP1 HTS inh -1.2.
COc1ccccc1N=C1SC(C(=O)Nc2cccc(Cl)c2Cl)C(N)=C1C(N)=O (stereo unspecified) was read as F508del corr 9.5*, SIRT5 block 21.3*, S100A4 MyoIIA -6.9, rRNA inh HTS -11.7 and ERAP1 HTS inh 0.7.
`N#C[C@@H]1[C@H](c2ccccc2-c2cccc(F)c2)[C@@H](CO)N1C(=O)C1CC1` gave F508del corr 0.8, SIRT5 block 3.0, S100A4 MyoIIA 77.4*, rRNA inh HTS 0.2 and ERAP1 HTS inh -1.9.
For Nc1nc(=S)ss1 the results were F508del corr -6.2, SIRT5 block -0.6, S100A4 MyoIIA 5.8, rRNA inh HTS -13.3* and ERAP1 HTS inh -1.0.
`Cc1ccccc1OCC(O)CN1CCCCC1` (stereo unspecified) gave F508del corr -0.3, SIRT5 block -1.6, S100A4 MyoIIA 4.0, rRNA inh HTS 18.6 and ERAP1 HTS inh 1.2.
C[C@H](CO)N1C[C@H](C)[C@H](CN(C)C(=O)NC2CCCCC2)Oc2cc(/C=C/c3ccccc3)ccc2S1(=O)=O was read as F508del corr 2.1, SIRT5 block 24.9*, S100A4 MyoIIA -3.1, rRNA inh HTS -1.6 and ERAP1 HTS inh 2.8.
For CCCNC(=O)[C@@H]1[C@@H](CO)[C@@H]2Cn3c(ccc(C4=CCCCC4)c3=O)[C@@H]2N1C(=O)c1cnccn1 the results were F508del corr 0.9, SIRT5 block 0.9, S100A4 MyoIIA 4.2, rRNA inh HTS -0.5 and ERAP1 HTS inh 0.5.
For Cc1ccc(S(=O)(=O)Nc2ccc(NC(=O)c3c(F)c(F)c(F)c(F)c3F)cc2)cc1 the results were F508del corr -2.3, SIRT5 block 0.5, S100A4 MyoIIA -0.5, rRNA inh HTS -25.6* and ERAP1 HTS inh -1.6.
For O=C1CN(Cc2ccccc2)C[C@H]2[C@H](c3ccc(Br)cc3)[C@H](CO)N12 the results were F508del corr -0.2, SIRT5 block -2.9, S100A4 MyoIIA -2.7, rRNA inh HTS 4.7 and ERAP1 HTS inh 0.2.
For O=C(c1ccc2c(c1)OCO2)N1CC(=O)N2[C@H](C1)[C@@H](c1ccc(C#CC3CCCC3)cc1)[C@@H]2CO the results were rRNA inh HTS -3.0.
O=C(C[C@H]1C=C[C@H](NC(=O)C2CCC2)[C@@H](CO)O1)NCc1ccccc1Cl was read as F508del corr -0.9, SIRT5 block -3.2, S100A4 MyoIIA 6.7, rRNA inh HTS 3.1 and ERAP1 HTS inh 0.9.
Screening O=C(O)CC12CC3CC(C1)CC(n1ncc(NCc4ccccc4Cl)c(Cl)c1=O)(C3)C2 returned F508del corr -3.0, SIRT5 block -7.4, S100A4 MyoIIA 0.3, rRNA inh HTS -7.3 and ERAP1 HTS inh 10.1.
For CCOc1ccccc1NC(=O)CC1SC(=N)N(c2ccccc2)C1=O (stereo unspecified) the results were F508del corr 14.9*, SIRT5 block -2.4, S100A4 MyoIIA 3.0, rRNA inh HTS 20.2 and ERAP1 HTS inh 4.9.
O=C(Oc1ccccc1C(=O)Oc1ccccc1)c1ccco1 was read as F508del corr -0.9, SIRT5 block 2.2, S100A4 MyoIIA -3.9, rRNA inh HTS 11.1 and ERAP1 HTS inh 1.6.
N#C[C@H]1[C@H](c2ccc(-c3ccccc3)cc2)[C@H](CO)N1C(=O)Cc1ccccc1 was read as F508del corr 0.0, SIRT5 block 15.2*, S100A4 MyoIIA 5.1, rRNA inh HTS -6.8 and ERAP1 HTS inh 2.7.
For O=C(COc1cccc2c1CCN(Cc1ccc(Br)cc1)C2=O)NCc1ccco1 the results were SIRT5 block 7.3, S100A4 MyoIIA -3.1 and ERAP1 HTS inh 5.1.
Screening Cc1ccc(S(=O)(=O)Nc2ccc3c(c2)C(=O)N([C@@H](C)CO)C[C@@H](C)[C@H](CN(C)Cc2ccccc2)OCCCC[C@H](C)O3)cc1 returned F508del corr 1.2, SIRT5 block 17.2*, S100A4 MyoIIA -7.8, rRNA inh HTS -1.6 and ERAP1 HTS inh 2.1.
For CCOC(=O)c1sc2nc(Cc3ccc(Cl)cc3)[nH]c(=S)c2c1C the results were F508del corr 11.9*, SIRT5 block -8.0, S100A4 MyoIIA -11.5, rRNA inh HTS 4.8 and ERAP1 HTS inh 5.7.
For CCCN(Cc1ccccc1)C(=S)NC(=O)c1ccccc1[N+](=O)[O-] the results were F508del corr -0.1, SIRT5 block 1.9, S100A4 MyoIIA 1.7, rRNA inh HTS -50.6* and ERAP1 HTS inh -3.9.
